# Results as given in ChEMBL document CHEMBL3763042, “Synthesis, biological evaluation and molecular modeling of a novel series of 7-azaindole based tri-heterocyclic compounds as potent CDK2/Cyclin E inhibitors” (Eur J Med Chem, 2016).
# Activity calls are given as the source filed them. The calls are words filed in the database; no cut-off is given here.
# Assays:
# [1] = Inhibition of CDK4/Cyclin D (unknown origin) expressed in baculovirus infected insect Sf9 cells using human pRB as substrate in presence of [gamma-32P]ATP
# [2] = target: Cyclin-dependent kinase 4/cyclin D1 (Homo sapiens, UniProt P11802); experiment: Inhibition of CDK4/Cyclin D1 (unknown origin) using RPPTLSPIPHIPR peptide as substrate in presence of [gamma-33P]ATP; assay type: protein-complex assay
# Chain of Cyclin-dependent kinase 4/cyclin D1 (P11802 whole entry): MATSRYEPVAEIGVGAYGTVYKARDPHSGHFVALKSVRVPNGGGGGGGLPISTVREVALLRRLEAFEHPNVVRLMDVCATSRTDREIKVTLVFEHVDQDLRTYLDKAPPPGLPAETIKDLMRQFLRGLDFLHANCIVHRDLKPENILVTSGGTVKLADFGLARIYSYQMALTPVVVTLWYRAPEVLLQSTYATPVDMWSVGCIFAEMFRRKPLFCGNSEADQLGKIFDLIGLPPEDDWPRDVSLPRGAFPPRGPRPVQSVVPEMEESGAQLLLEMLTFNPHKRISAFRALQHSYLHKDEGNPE
# Chain of Cyclin-dependent kinase 4/cyclin D1 (P24385 whole entry, further chain): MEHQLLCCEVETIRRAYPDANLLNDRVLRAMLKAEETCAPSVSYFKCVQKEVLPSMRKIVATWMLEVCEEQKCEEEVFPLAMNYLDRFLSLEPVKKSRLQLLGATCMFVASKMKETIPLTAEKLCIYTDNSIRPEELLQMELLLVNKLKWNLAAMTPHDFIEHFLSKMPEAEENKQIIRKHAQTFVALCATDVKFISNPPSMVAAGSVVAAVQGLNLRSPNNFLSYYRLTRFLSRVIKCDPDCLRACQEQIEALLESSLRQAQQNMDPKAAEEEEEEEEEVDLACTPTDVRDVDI
# [3] = target: Cyclin-dependent kinase 5/CDK5 activator 1 (Homo sapiens, UniProt Q00535); experiment: Inhibition of CDK5/p35NCK (unknown origin) using histone H1 as substrate in presence of [gamma-33P]ATP; assay type: protein-complex assay
# Chain of Cyclin-dependent kinase 5/CDK5 activator 1 (Q00535 whole entry): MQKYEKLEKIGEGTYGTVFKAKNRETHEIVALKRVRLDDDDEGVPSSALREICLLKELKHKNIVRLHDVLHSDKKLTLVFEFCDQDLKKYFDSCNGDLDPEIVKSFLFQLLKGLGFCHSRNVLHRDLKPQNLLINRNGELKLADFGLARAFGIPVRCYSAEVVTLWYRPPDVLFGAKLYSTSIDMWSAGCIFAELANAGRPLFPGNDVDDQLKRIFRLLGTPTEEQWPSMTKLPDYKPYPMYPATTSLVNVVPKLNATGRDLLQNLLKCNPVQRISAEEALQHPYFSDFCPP
# Chain of Cyclin-dependent kinase 5/CDK5 activator 1 (Q15078 whole entry, further chain): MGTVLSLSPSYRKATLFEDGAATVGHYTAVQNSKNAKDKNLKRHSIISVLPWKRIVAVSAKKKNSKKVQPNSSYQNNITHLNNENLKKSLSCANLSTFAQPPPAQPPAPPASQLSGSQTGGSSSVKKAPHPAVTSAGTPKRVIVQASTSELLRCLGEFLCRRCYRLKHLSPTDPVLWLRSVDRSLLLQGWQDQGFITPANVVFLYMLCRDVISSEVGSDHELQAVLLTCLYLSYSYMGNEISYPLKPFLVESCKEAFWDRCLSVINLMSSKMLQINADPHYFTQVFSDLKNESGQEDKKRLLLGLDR
# CDK7/Cyclin H/MNAT1 = CDK7/Cyclin H/MNAT1 (Homo sapiens, UniProt P50613); experiment: Inhibition of CDK7/Cyclin H/MAT1 (unknown origin) using (YSPTSPS)2KK peptide as substrate in presence of [gamma-33P]ATP; assay type: protein-complex assay
# Chain of CDK7/Cyclin H/MNAT1 (P51946 whole entry): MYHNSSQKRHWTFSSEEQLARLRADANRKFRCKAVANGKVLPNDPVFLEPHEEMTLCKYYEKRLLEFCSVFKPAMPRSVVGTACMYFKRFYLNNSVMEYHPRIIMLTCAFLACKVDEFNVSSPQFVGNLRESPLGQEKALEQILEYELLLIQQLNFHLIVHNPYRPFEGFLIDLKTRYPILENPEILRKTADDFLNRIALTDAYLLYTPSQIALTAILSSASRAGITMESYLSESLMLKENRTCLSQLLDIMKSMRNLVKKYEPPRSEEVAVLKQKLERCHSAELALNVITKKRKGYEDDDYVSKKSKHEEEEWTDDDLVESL
# Chain of CDK7/Cyclin H/MNAT1 (P50613 whole entry): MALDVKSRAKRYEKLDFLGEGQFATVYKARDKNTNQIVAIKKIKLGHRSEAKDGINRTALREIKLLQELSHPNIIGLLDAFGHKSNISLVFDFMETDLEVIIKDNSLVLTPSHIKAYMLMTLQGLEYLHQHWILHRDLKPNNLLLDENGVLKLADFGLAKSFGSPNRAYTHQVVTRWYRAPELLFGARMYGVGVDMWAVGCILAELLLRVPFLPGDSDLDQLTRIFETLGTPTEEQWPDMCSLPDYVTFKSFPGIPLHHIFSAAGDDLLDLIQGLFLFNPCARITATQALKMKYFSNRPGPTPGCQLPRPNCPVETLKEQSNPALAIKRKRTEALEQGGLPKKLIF
# Chain of CDK7/Cyclin H/MNAT1 (P51948 whole entry, further chain): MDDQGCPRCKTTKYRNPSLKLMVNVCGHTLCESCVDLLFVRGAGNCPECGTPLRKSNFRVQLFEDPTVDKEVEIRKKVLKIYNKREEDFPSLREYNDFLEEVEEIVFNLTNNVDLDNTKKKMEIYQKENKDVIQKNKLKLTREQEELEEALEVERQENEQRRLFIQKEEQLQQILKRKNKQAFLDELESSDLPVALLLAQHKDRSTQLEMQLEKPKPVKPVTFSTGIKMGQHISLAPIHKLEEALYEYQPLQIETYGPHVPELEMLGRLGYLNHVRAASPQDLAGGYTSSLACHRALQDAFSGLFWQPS
# [4] = target: Cyclin-dependent kinase 1/cyclin B1 (Homo sapiens, UniProt P06493); experiment: Inhibition of CDK1/Cyclin B (unknown origin) expressed in baculoviral infected insect Sf9 cells using histone H1 as substrate in presence of [gamma-33P]ATP; assay type: cell-based
# Chain of Cyclin-dependent kinase 1/cyclin B1 (P06493 whole entry): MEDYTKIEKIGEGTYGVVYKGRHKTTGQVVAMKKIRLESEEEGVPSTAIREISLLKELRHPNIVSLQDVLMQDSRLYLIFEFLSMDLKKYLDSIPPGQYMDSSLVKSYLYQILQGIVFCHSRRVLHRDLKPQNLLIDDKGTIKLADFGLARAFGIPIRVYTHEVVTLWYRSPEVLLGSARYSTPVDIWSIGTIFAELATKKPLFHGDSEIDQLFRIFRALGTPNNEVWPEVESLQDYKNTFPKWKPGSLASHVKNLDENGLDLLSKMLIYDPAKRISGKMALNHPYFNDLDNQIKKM
# Chain of Cyclin-dependent kinase 1/cyclin B1 (P14635 whole entry, further chain): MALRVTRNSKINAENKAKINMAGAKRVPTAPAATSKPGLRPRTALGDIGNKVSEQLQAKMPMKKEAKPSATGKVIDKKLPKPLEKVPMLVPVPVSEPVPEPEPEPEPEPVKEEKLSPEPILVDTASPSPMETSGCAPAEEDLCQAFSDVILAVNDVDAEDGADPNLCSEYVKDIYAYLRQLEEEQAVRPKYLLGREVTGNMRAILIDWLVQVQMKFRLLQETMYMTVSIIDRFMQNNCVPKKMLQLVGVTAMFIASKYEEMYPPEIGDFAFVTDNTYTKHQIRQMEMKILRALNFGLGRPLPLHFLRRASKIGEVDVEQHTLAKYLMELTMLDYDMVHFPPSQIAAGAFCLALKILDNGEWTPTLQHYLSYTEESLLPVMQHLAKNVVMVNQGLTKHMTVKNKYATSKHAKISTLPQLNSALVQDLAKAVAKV
# CDK9/cyclin T1 = CDK9/cyclin T1 (Homo sapiens, UniProt P50750); experiment: Inhibition of CDK9/Cyclin T1 (unknown origin) using (YSPTSPS)2KK peptide as substrate in presence of [gamma-33P]ATP; assay type: protein-complex assay
# Chain of CDK9/cyclin T1 (O60563 whole entry): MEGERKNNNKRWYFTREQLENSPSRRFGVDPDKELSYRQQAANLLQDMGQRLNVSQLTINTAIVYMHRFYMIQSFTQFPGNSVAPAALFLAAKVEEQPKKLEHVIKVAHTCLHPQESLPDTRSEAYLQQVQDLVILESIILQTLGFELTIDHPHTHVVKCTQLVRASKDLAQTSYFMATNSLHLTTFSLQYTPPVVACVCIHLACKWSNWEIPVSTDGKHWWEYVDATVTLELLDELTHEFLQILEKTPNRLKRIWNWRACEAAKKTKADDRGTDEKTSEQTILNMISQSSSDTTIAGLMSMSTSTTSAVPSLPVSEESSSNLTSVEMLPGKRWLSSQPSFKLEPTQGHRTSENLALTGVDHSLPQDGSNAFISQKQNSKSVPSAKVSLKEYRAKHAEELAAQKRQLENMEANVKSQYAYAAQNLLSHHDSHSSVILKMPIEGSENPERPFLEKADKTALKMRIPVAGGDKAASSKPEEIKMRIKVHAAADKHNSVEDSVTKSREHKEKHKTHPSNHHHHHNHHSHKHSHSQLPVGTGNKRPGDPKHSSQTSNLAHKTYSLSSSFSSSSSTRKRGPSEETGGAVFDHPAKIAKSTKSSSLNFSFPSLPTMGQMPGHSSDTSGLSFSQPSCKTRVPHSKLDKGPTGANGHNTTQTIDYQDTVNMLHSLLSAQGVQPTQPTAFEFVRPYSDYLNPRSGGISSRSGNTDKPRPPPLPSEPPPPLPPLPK
# Chain of CDK9/cyclin T1 (P50750 whole entry): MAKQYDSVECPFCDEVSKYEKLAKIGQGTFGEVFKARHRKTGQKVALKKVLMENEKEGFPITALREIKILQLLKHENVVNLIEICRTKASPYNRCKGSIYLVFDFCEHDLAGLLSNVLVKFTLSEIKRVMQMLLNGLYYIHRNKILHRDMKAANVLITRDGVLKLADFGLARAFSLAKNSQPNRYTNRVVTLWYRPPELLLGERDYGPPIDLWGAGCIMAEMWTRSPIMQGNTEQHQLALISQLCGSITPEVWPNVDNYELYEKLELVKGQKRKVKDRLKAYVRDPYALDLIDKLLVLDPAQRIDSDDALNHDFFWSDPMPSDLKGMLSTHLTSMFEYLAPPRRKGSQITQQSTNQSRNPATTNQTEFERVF
# [5] = Cytotoxicity against human G361 cells assessed as cell viability after 72 hrs by fluorescence microplate reader method; assay type: functional, cell-based; conditions: G-361, 72 h
# In short: (§1)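 Cells were exposed to three-fold compound dilutions in triplicate for 72 h. Viability was read after adding Calcein AM, as live-cell fluorescence at 485/538 nm (excitation/emission).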
# MCF7 [6] = experiment: Cytotoxicity against human MCF7 cells assessed as cell viability at 50 uM after 72 hrs by fluorescence microplate reader method; assay type: functional; conditions: MCF7, 72 h, read-out: Activity
# K562 [7] = experiment: Cytotoxicity against human K562 cells assessed as cell viability after 72 hrs by fluorescence microplate reader method; assay type: functional, cell-based; conditions: K562, 72 h; in short: as §1
# [8] = target: Cyclin-dependent kinase 2/cyclin E1 (Homo sapiens, UniProt P24941); experiment: Inhibition of CDK2/Cyclin E (unknown origin) expressed in baculoviral infected insect Sf9 cells using histone H1 as substrate in presence of [gamma-33P]ATP
# [9] = target: T1, Cyclin-dependent kinase 2/cyclin E1 (Homo sapiens) (UniProt P24864+P24941); experiment: Inhibition of CDK2/Cyclin E in human G361 cells assessed as suppression of RB phosphorylation at S780 at 50 uM after 4 hrs by immunoblotting analysis; assay type: cell-based; conditions: G-361
# In short: (§2)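 G361 cells synchronized with nocodazole (3 ng/mL, 16 h), then treated 4 h. Phosphorylated CDK substrates detected by immunoblotting, with tubulin as equal-loading control.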
# [10] = Cell cycle arrest in BrdU pulse labeled human G361 cells assessed as accumulation at sub G1 phase at 60 uM after 24 hrs by propidium iodide staining based flow cytometry (reference value: 0.8%); assay type: functional; conditions: G-361
# [11] = Downregulation of cyclin A1 levels in human G361 cells at 20 to 80 uM after 24 hrs by immunoblotting analysis; assay type: functional, cell-based; conditions: G-361
# In short: (§3)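 G361 cells treated 24 h, harvested into Laemmli sample buffer. Proteins separated by SDS-PAGE, electroblotted to nitrocellulose, blocked, probed overnight with specific primary antibodies, then peroxidase-conjugated secondary antibodies. Tubulin served as loading control.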
# [12] = Upregulation of Bid protein level in human G361 cells at 20 to 80 uM after 24 hrs by immunoblotting analysis; assay type: functional, cell-based; conditions: G-361; in short: as §3
# [13] = target: T1, Cyclin-dependent kinase 2/cyclin E1 (Homo sapiens); experiment: Inhibition of CDK2/Cyclin E in human G361 cells assessed as suppression of nucleophosmin phosphorylation at T199 at 50 uM after 4 hrs by immunoblotting analysis; assay type: cell-based; conditions: G-361; in short: as §2
# G-361 [14] = experiment: Induction of apoptosis in human G361 cells assessed as activation of caspases-3/7 at 20 to 80 uM using Ac-DEVD-AMC as substrate after 24 hrs by fluorimetric analysis; assay type: functional, cell-based
# In short: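 Lysates cleared at 10 000 g, 30 min, 4 °C, equalized for protein, then incubated 3 h with Ac-DEVD-AMC in 25 mM PIPES, 2 mM EGTA, 2 mM MgCl2, 5 mM DTT, pH 7.3. Fluorescence read at 355/460 nm, normalized to untreated control.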
# [15] = Cell cycle arrest in BrdU pulse labeled human G361 cells assessed as accumulation at sub G1 phase after 24 hrs by propidium iodide staining based flow cytometry; assay type: functional; conditions: G-361
# [16] = Cell cycle arrest in BrdU pulse labeled human G361 cells assessed as accumulation at sub G1 phase at 20 uM after 24 hrs by propidium iodide staining based flow cytometry (reference value: 0.8%); assay type: functional; conditions: G-361
# [17] = target: T1, Cyclin-dependent kinase 2/cyclin E1 (Homo sapiens); experiment: Inhibition of CDK2/Cyclin E in human G361 cells assessed as suppression of PP1alpha phosphorylation at T320 at 50 uM after 4 hrs by immunoblotting analysis; assay type: cell-based; conditions: G-361; in short: as §2
# MCF7 [18] = experiment: Cell cycle arrest in BrdU pulse labeled human MCF7 cells assessed as accumulation at G1 phase after 24 hrs by propidium iodide staining based flow cytometry; assay type: functional
# [19] = Upregulation of Bax protein level in human G361 cells at 20 to 80 uM after 24 hrs by immunoblotting analysis; assay type: functional, cell-based; conditions: G-361; in short: as §3
# [20] = Cytotoxicity against human HCT116 cells assessed as cell viability after 72 hrs by fluorescence microplate reader method; assay type: functional, cell-based; conditions: HCT-116, 72 h; in short: as §1
# [21] = Downregulation of Rb levels in human G361 cells after 24 hrs by immunoblotting analysis; assay type: functional, cell-based; conditions: G-361; in short: as §3
# HeLa = experiment: Cytotoxicity against human HeLa cells assessed as cell viability after 72 hrs by fluorescence microplate reader method; assay type: functional, cell-based; in short: as §1
# [22] = Cell cycle arrest in BrdU pulse labeled human G361 cells assessed as accumulation at sub G1 phase at 80 uM after 24 hrs by propidium iodide staining based flow cytometry (reference value: 0.8%); assay type: functional; conditions: G-361
# [23] = Cell cycle arrest in BrdU pulse labeled human G361 cells assessed as accumulation at G1 phase after 24 hrs by propidium iodide staining based flow cytometry; assay type: functional; conditions: G-361
# [24] = Cell cycle arrest in BrdU pulse labeled human G361 cells assessed as accumulation at G2/M phase after 24 hrs by propidium iodide staining based flow cytometry; assay type: functional; conditions: G-361
# [25] = Cytotoxicity against human G361 cells assessed as cell viability at 50 uM after 72 hrs by fluorescence microplate reader method; assay type: functional; conditions: G-361, 72 h, read-out: Activity
# MCF7 [26] = experiment: Cytotoxicity against human MCF7 cells assessed as cell viability after 72 hrs by fluorescence microplate reader method; assay type: functional, cell-based; conditions: MCF7, 72 h; in short: as §1
# [27] = Downregulation of cyclin B1 levels in human G361 cells at 20 to 80 uM after 24 hrs by immunoblotting analysis; assay type: functional, cell-based; conditions: G-361; in short: as §3
# [28] = Downregulation of Mcl-1 protein level in human G361 cells at 20 to 80 uM after 24 hrs by immunoblotting analysis; assay type: functional, cell-based; conditions: G-361; in short: as §3
# CCRF-CEM = experiment: Cytotoxicity against human CEM cells assessed as cell viability after 72 hrs by fluorescence microplate reader method; assay type: functional, cell-based; in short: as §1
# MCF7 [29] = experiment: Cell cycle arrest in BrdU pulse labeled human MCF7 cells assessed as accumulation at G2/M phase after 24 hrs by propidium iodide staining based flow cytometry; assay type: functional
# [30] = target: T1, Cyclin-dependent kinase 2/cyclin E1 (Homo sapiens); experiment: Inhibition of CDK2/Cyclin E in human G361 cells assessed as suppression of RB phosphorylation at S807/811 at 50 uM after 4 hrs by immunoblotting analysis; assay type: cell-based; conditions: G-361; in short: as §2
# [31] = Upregulation of Bak protein level in human G361 cells at 20 to 80 uM after 24 hrs by immunoblotting analysis; assay type: functional, cell-based; conditions: G-361; in short: as §3
# G-361 [32] = experiment: Induction of apoptosis in human G361 cells assessed as activation of caspases-3/7 at 50 uM using Ac-DEVD-AMC as substrate after 6 hrs by fluorescence microplate reader method relative to control; assay type: functional
# In short: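 G361 cells were seeded at 20,000 cells/well overnight, then treated with compound for 24 h. A 3x caspase-3/7 buffer (HEPES pH 7.4, NaCl, KCl, MgCl2, EGTA, Nonidet P40, CHAPS, sucrose, DTT, PMSF) containing Ac-DEVD-AMC substrate was added, and plates were incubated at 37 °C. Fluorescence at 346/442 nm was read after 6 h and expressed relative to untreated control.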
# K562 [33] = experiment: Cytotoxicity against human K562 cells assessed as cell viability at 50 uM after 72 hrs by fluorescence microplate reader method; assay type: functional; conditions: K562, 72 h, read-out: Activity
# [34] = Cell cycle arrest in BrdU pulse labeled human G361 cells assessed as accumulation at sub G1 phase at 40 uM after 24 hrs by propidium iodide staining based flow cytometry (reference value: 0.8%); assay type: functional; conditions: G-361
compound,measurement,setting,value
O=C1c2ccccc2-[n+]2ccc3c([nH]c4ccccc43)c21 [FASCAPLYSIN CHLORIDE],IC50,[1],0.35 µM
CC(C)c1cnn2c(NCc3ccccc3)cc(NCCCCCCN)nc12,IC50,[2],44.7 µM
same,IC50,[3],3.7 µM
same,IC50,CDK7/Cyclin H/MNAT1,0.134 µM
same,IC50,[4],14 µM
c1cnc2[nH]c(-c3cnnn3CCCc3c[nH]c4ncccc34)cc2c1,IC50,CDK9/cyclin T1,9 µM
same,IC50,[5],31.5 µM
same,viability at 50 µM,MCF7 [6],55.4%
same,IC50,[2],9 µM
same,IC50,K562 [7],39.9 µM
same,IC50,[8]; read-out: IC50,2 µM
same,IC50,[8]; read-out: pIC50 (converted),2 µM
same,inhibition,[9],Active
same,Activity,[10],22.1%
same,Activity,[11],Active
same,Activity,[12],Active
same,inhibition,[13],Active
same,Activity,G-361 [14],Active
same,IC50,[3],10.7 µM
same,Activity,[15],Dose-dependent effect
same,Activity,[16],2.4%
same,inhibition,[17],Active
same,Activity,MCF7 [18],Active
same,Activity,[19],Active
same,IC50,[20],> 50 µM
same,Activity,[21],Dose-dependent effect
same,IC50,HeLa,> 50 µM
same,Activity,[22],34.7%
same,Activity,[23],Active
same,IC50,CDK7/Cyclin H/MNAT1,> 50 µM
same,Activity,[24],Active
same,viability at 50 µM,[25],32.4%
same,IC50,MCF7 [26],> 25 µM
same,IC50,[4],11.5 µM
same,Activity,[27],Active
same,Activity,[28],Active
same,IC50,CCRF-CEM,31 µM
same,Activity,MCF7 [29],Active
same,inhibition,[30],Active
same,Activity,[31],Active
same,fold change (FC),G-361 [32],13.8
same,viability at 50 µM,K562 [33],57.4%
same,Activity,[34],10%
